{
  "source": "ChEMBL document CHEMBL5625173",
  "about": "“Antimycobacterial pyridine carboxamides: From design to in vivo activity” (Eur J Med Chem, 2023)",
  "key": {"[1]": {"experiment": "Cytotoxicity against human HepG2 cells assessed as inhibition of cell viability", "assay_type": "toxicity, cell-based"}, "Mycobacterium avium": {"system": "Mycobacterium avium", "experiment": "Antimycobacterial activity against Mycobacterium avium by alamar blue staining based microplate analysis", "assay_type": "functional", "method_in_brief": "(§1)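 Microplate Alamar Blue assay. MIC values read at pH 6.6 (neutral). One acidic-pH test at pH 5.6 is footnoted separately.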"}, "[2]": {"system": "Mycolicibacterium smegmatis", "experiment": "Antimycobacterial activity against Mycobacterium smegmatis by alamar blue staining based microplate analysis", "assay_type": "functional", "method_in_brief": "(§2)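 Microplate Alamar Blue assay, one of six mycobacterial strains tested (Mtb H37Rv, Mtb H37Ra, M. kansasii, M. avium, M. smegmatis, M. aurum); value reported as MIC.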"}, "[3]": {"system": "Mycobacterium tuberculosis", "experiment": "Antimycobacterial activity against Mycobacterium tuberculosis H37Ra by alamar blue staining based microplate analysis", "assay_type": "functional", "method_in_brief": "as §1"}, "[4]": {"system": "Mycobacterium tuberculosis", "experiment": "Antimycobacterial activity against Mycobacterium tuberculosis H37Rv by alamar blue staining based microplate analysis", "assay_type": "functional", "method_in_brief": "as §1"}, "[5]": {"system": "Mycobacterium tuberculosis", "experiment": "Antimycobacterial activity against Mycobacterium tuberculosis IZAK by alamar blue staining based microplate analysis", "assay_type": "functional"}, "[6]": {"experiment": "Drug metabolism in human liver microsomes assessed as M2 metabolite formation at 90 uM incubated for 3 hrs", "assay_type": "ADME, Microsome", "method_in_brief": "(§3)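 Phase I metabolite identification: ammonium salt of the compound (for solubility) or its lactone, 90 μM, incubated with human liver microsomes for 3 h; metabolites detected by HPLC-MS, positive ion mode, by m/z.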"}, "[7]": {"experiment": "Selectivity index, ratio of IC50 for cytotoxicity against human HepG2 cells to MIC for antimycobacterial activity against Mycobacterium tuberculosis H37Rv", "assay_type": "toxicity, cell-based", "conditions": "read-out: Selectivity Index"}, "[8]": {"experiment": "Drug metabolism in human liver microsomes assessed as M3 metabolite formation at 90 uM incubated for 3 hrs", "assay_type": "ADME, Microsome", "method_in_brief": "as §3"}, "Mycolicibacterium aurum": {"system": "Mycolicibacterium aurum", "experiment": "Antimycobacterial activity against Mycobacterium aurum by alamar blue staining based microplate analysis", "assay_type": "functional", "method_in_brief": "as §2"}, "[9]": {"experiment": "Metabolic stability in human liver microsomes assessed as half life at 3 uM incubated for 45 mins by HPLC-MS analysis", "assay_type": "ADME, Microsome", "method_in_brief": "(§4)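 Ammonium salt or lactone, 3 μM, incubated with human liver microsomes at physiological pH; reactions stopped at 0, 5, 15, 30 and 45 min and analysed by HPLC-MS; k, t1/2 and intrinsic clearance calculated from the HPLC-MS records.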"}, "[10]": {"system": "Mycobacterium tuberculosis", "experiment": "Antimycobacterial activity against Mycobacterium tuberculosis MAT1 by alamar blue staining based microplate analysis", "assay_type": "functional"}, "Mycobacterium kansasii": {"system": "Mycobacterium kansasii", "experiment": "Antimycobacterial activity against Mycobacterium kansasii by alamar blue staining based microplate analysis", "assay_type": "functional", "method_in_brief": "as §2"}, "[11]": {"experiment": "Drug metabolism in human liver microsomes assessed as M1 metabolite formation at 90 uM incubated for 3 hrs", "assay_type": "ADME, Microsome", "method_in_brief": "as §3"}, "[12]": {"experiment": "Metabolic stability in human liver microsomes assessed as intrinsic clearance at 3 uM incubated for 45 mins by HPLC analysis", "assay_type": "ADME, Microsome", "conditions": "read-out: CLH", "method_in_brief": "as §4"}, "[13]": {"system": "Mycobacterium tuberculosis", "experiment": "Antimycobacterial activity against Mycobacterium tuberculosis H37Rv assessed as change in trehalose dimycolates production at 1.5 to 6 ug/ml incubated for 24 hrs in presence of 14C acetate by TLC analysis", "assay_type": "functional, organism-based", "conditions": "dose 1.5-6 µg/ml", "method_in_brief": "(§5)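 Mtb H37Rv cultures exposed to 0, 1.5, 3 or 6 μg/ml compound or its sodium salt for 24 h. 14C acetate then added and cells grown a further 24 h. Lipids and mycolic acids extracted; fatty acids derivatized to methyl esters. Separated by TLC on standard or AgNO3-impregnated plates in Solvent IV and visualized by autoradiography.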"}, "[14]": {"system": "Mycobacterium tuberculosis", "experiment": "Antimycobacterial activity against Mycobacterium tuberculosis H37Rv assessed as decreased synthesis of cyclopropyl-mycolic acid at 1.5 to 6 ug/ml incubated for 24 hrs in presence of 14C acetate by TLC analysis", "assay_type": "functional, organism-based", "conditions": "dose 1.5-6 µg/ml", "method_in_brief": "as §5"}, "[15]": {"system": "Mycobacterium tuberculosis", "experiment": "Antimycobacterial activity against Mycobacterium tuberculosis H37Rv infected in mouse assessed as reduction in colony formation in spleen at 50 mg/kg administered for 28 days", "assay_type": "functional, organism-based", "conditions": "time 28.0 day", "method_in_brief": "(§6)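 Mice infected intranasally with Mtb H37Rv; infection allowed to develop four weeks. Then dosed for 28 days with sodium salt forms as water solution by gastric tube. Lung and spleen CFU determined and compared with untreated control group.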"}, "[16]": {"system": "Mycobacterium tuberculosis", "experiment": "Antimycobacterial activity against Mycobacterium tuberculosis H37Rv assessed as change in phospholipid production at 1.5 to 6 ug/ml incubated for 24 hrs in presence of 14C acetate by TLC analysis", "assay_type": "functional, organism-based", "conditions": "dose 1.5-6 µg/ml", "method_in_brief": "as §5"}, "[17]": {"system": "Mycobacterium tuberculosis", "experiment": "Antimycobacterial activity against Mycobacterium tuberculosis H37Rv assessed as decreased synthesis of tri-acylglyerols at 1.5 to 6 ug/ml incubated for 24 hrs in presence of 14C acetate by TLC analysis", "assay_type": "functional, organism-based", "conditions": "dose 1.5-6 µg/ml", "method_in_brief": "as §5"}, "[18]": {"system": "Mycobacterium tuberculosis", "experiment": "Antimycobacterial activity against Mycobacterium tuberculosis H37Rv assessed as decreased synthesis of methoxy-mycolic acid at 1.5 to 6 ug/ml incubated for 24 hrs in presence of 14C acetate by TLC analysis", "assay_type": "functional, organism-based", "conditions": "dose 1.5-6 µg/ml", "method_in_brief": "as §5"}, "[19]": {"system": "Mycobacterium tuberculosis", "experiment": "Antimycobacterial activity against Mycobacterium tuberculosis H37Rv at 1 times MIC measured after 15 days in presence of methionine by alamar blue staining based microplate analysis", "assay_type": "functional, organism-based", "conditions": "time 15.0 day"}, "[20]": {"system": "Mycobacterium tuberculosis", "experiment": "Antimycobacterial activity against Mycobacterium tuberculosis H37Rv assessed as change in trehalose monomycolates production at 1.5 to 6 ug/ml incubated for 24 hrs in presence of 14C acetate by TLC analysis", "assay_type": "functional, organism-based", "conditions": "dose 1.5-6 µg/ml", "method_in_brief": "as §5"}, "[21]": {"system": "Mycobacterium tuberculosis", "experiment": "Antimycobacterial activity against Mycobacterium tuberculosis H37Rv infected in mouse assessed as reduction in colony formation in lungs at 50 mg/kg administered for 28 days", "assay_type": "functional, organism-based", "conditions": "time 28.0 day", "method_in_brief": "as §6"}, "[22]": {"system": "Mycobacterium tuberculosis", "experiment": "Antimycobacterial activity against Mycobacterium tuberculosis H37Rv at 40 times MIC measured after 15 days in presence of methionine by alamar blue staining based microplate analysis", "assay_type": "functional, organism-based", "conditions": "time 15.0 day"}},
  "note": "Calls of active or inactive are those of the source. The calls are words filed in the database; no cut-off is given here.",
  "data": [
    {"smiles": "O=C(Nc1ccc2c(c1)OCOC2=O)c1ccc2ccccc2n1", "values": [
      {"measurement": "IC50", "setting": "[1]", "result": "> 25", "unit": "µM"},
      {"measurement": "MIC", "setting": "Mycobacterium avium", "result": "> 100", "unit": "µg/mL"},
      {"measurement": "MIC", "setting": "[2]", "result": "≥ 250", "unit": "µg/mL"},
      {"measurement": "MIC", "setting": "[3]", "result": 1.98, "unit": "µg/mL"},
      {"measurement": "MIC", "setting": "[4]", "result": 1.56, "unit": "µg/mL"},
      {"measurement": "MIC", "setting": "[5]", "result": 50, "unit": "µg/mL"},
      {"measurement": "Drug metabolism", "setting": "[6]", "result": "Metabolite_Detected"},
      {"measurement": "selectivity ratio", "setting": "[7]", "result": "> 5.1"},
      {"measurement": "Drug metabolism", "setting": "[8]", "result": "Metabolite_Detected"},
      {"measurement": "MIC", "setting": "Mycolicibacterium aurum", "result": "≥ 250", "unit": "µg/mL"},
      {"measurement": "half-life at 3 µM", "setting": "[9]", "result": 11, "unit": "min"},
      {"measurement": "MIC", "setting": "[10]", "result": 50, "unit": "µg/mL"},
      {"measurement": "MIC", "setting": "Mycobacterium kansasii", "result": "> 100", "unit": "µg/mL"},
      {"measurement": "Drug metabolism", "setting": "[11]", "result": "Metabolite_Detected"},
      {"measurement": "microsomal CLint at 3 µM", "setting": "[12]", "result": 122, "unit": "µL/min/mg"}
    ]},
    {"smiles": "O=C(Nc1ccc(C(=O)O)c(O)c1)c1ccc2ccccc2n1", "values": [
      {"measurement": "Activity", "setting": "[13]", "result": "inactive"},
      {"measurement": "Activity", "setting": "[14]", "result": "Active"},
      {"measurement": "Activity", "setting": "[15]", "result": "Active"},
      {"measurement": "Activity", "setting": "[16]", "result": "inactive"},
      {"measurement": "Activity", "setting": "[17]", "result": "Active"},
      {"measurement": "Activity", "setting": "[18]", "result": "Active"},
      {"measurement": "Activity", "setting": "[19]", "result": "inactive"},
      {"measurement": "Activity", "setting": "[20]", "result": "inactive"},
      {"measurement": "Activity", "setting": "[21]", "result": "inactive"}
    ]},
    {"smiles": "Nc1ccc(C(=O)O)c(O)c1", "note": "[AMINOSALICYLIC ACID]", "values": [
      {"measurement": "IC50", "setting": "[1]", "result": "> 1270", "unit": "µM"},
      {"measurement": "MIC", "setting": "Mycobacterium avium", "result": 3.13, "unit": "µg/mL"},
      {"measurement": "MIC", "setting": "[2]", "result": 500, "unit": "µg/mL"},
      {"measurement": "MIC", "setting": "[3]", "result": 0.25, "unit": "µg/mL"},
      {"measurement": "MIC", "setting": "[4]", "result": 3.13, "unit": "µg/mL"},
      {"measurement": "selectivity ratio", "setting": "[7]", "result": 62.1},
      {"measurement": "MIC", "setting": "Mycolicibacterium aurum", "result": 250, "unit": "µg/mL"},
      {"measurement": "Activity", "setting": "[22]", "result": "inactive"}
    ]}
  ]
}
